Measured values of several laboratories.
Compare with care: the assays were run in different laboratories.
Target: Myosin light chain kinase (MYLK3, Homo sapiens, UniProt Q32MK0)
Residues used in one study (Q32MK0 1-819): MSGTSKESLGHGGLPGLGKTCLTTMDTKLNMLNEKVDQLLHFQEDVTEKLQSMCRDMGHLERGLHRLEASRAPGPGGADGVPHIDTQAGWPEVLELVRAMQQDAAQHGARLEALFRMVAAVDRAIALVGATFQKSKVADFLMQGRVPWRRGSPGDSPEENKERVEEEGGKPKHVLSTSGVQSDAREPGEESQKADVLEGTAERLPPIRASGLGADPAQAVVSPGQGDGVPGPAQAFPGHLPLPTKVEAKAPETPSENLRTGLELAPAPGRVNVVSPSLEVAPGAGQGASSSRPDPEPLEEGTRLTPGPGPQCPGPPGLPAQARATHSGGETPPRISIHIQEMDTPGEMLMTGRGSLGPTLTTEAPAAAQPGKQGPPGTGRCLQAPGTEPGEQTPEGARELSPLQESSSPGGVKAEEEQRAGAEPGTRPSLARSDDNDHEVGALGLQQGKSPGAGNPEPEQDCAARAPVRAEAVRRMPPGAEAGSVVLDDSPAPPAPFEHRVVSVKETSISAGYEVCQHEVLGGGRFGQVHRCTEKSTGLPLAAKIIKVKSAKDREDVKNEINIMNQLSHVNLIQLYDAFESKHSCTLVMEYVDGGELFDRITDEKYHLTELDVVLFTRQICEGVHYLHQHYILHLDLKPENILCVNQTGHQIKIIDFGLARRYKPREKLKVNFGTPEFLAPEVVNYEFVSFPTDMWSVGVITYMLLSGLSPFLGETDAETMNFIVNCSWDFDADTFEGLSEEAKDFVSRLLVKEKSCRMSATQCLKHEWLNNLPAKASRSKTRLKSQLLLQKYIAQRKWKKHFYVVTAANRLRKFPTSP

O=C(c1ccc(Nc2ncc(Cl)c(-c3ccc(Cl)s3)n2)cc1)N1CCC(N2CCCC2)CC1 gave a remaining binding of 6.7% (binding, competition with immobilised ligand; 1 µM).
CCN1CCN(Cc2ccc(C(=O)Nc3ccc(C)c(Oc4ccc5c(c4)CC(=O)N5)c3)cc2C(F)(F)F)CC1 has a remaining binding of 100% (binding, competition with immobilised ligand; 1 µM).
For O=C(NCCCN1CCOCC1)c1ccc(Nc2nccc(-c3cc4ccccc4s3)n2)cc1, the remaining binding was 3.6% (binding, competition with immobilised ligand; 1 µM).
With COc1ncc2cc3ccccc3nc2c1C#N the remaining binding was 96% (cell-free assay, competition with immobilised ligand; 5 µM).
For CN(C)c1ncc(F)c(-c2cnn3ncccc23)n1, the remaining binding was 77% (binding; 1 µM).
The remaining binding of N#CC1(c2ccccn2)CCN(Cc2cc(C(=O)N3CCCC3)c(=O)n3ccccc23)CC1 is reported as 76% (cell-free assay, competition with immobilised ligand; 1 µM).
With O=C(Nc1c[nH]nc1C(=O)NC1CCNCC1)c1cc(F)cc(F)c1 the remaining binding was 90% (binding, competition with immobilised ligand; 1 µM).
COc1cnc(Nc2cccc(S(N)(=O)=O)c2)nc1N1CCN(c2ccccc2)C(=O)C1 has a remaining binding of 97% (binding, competition with immobilised ligand; 1 µM).
The remaining binding of N[C@@H]1CCN(c2nccc(-c3cnn4ncccc34)n2)C1 is reported as 100% (binding; 1 µM).
COc1ccc2c(c1)O[C@H](c1ccc(OC)c(OC)c1)C[C@@H]2NC(=O)C1(c2ccc3c(c2)OC(F)(F)O3)CC1 gave a remaining binding of 95% (cell-free assay, competition with immobilised ligand; 1 µM).
O=C(c1ccc(Nc2ncc(Cl)c(-c3cc4ccccc4s3)n2)cc1)N1CCC(N2CCCC2)CC1 gave a remaining binding of 2% (binding, competition with immobilised ligand; 1 µM).
With CS(=O)(=O)NCC[C@H](NC(=O)c1cncc2c1cnn2-c1ccc(F)cc1)c1ccnc(S(C)(=O)=O)c1 the remaining binding was 100% (cell-free assay, competition with immobilised ligand; 1 µM).
For C[C@H]1CCN(c2nccc(-c3cnn4ncccc34)n2)C1, the remaining binding was 98% (binding; 1 µM).
For NS(=O)(=O)c1cc(NC(=O)Cc2ccccc2)ccc1Oc1cccc(Cl)c1, the remaining binding was 89% (cell-free assay, competition with immobilised ligand; 1 µM).
C[C@@H](c1ccc(-n2cnc3c(N)ncnc32)cc1)N1CCc2nn(C)c(Cc3ccccc3)c2C1=O gave a remaining binding of 100% (binding, competition with immobilised ligand; 0.1 µM).
The remaining binding of CN(CCCC(F)(F)F)c1nccc(-c2cnn3ncccc23)n1 is reported as 100% (binding; 1 µM).
The remaining binding of Nc1ncc2c(n1)-c1c([nH]c3ccc(C#CC4CC4)cc13)CCCC2 is reported as 91% (binding, competition with immobilised ligand; 1 µM).
With O=C(Nc1cccnn1)N1CCC(=Cc2cccc(Oc3ccc(C(F)(F)F)cn3)c2)CC1 the remaining binding was 100% (cell-free assay, competition with immobilised ligand; 1 µM).
CN(C)c1nccc(-c2cnc3ncccn23)n1 gave a remaining binding of 100% (binding; 1 µM).
CS(=O)(=O)N1CCCC(NC(=O)[C@H](CCC2CCCCC2)NC(=O)c2ccc(CNC(=O)c3cnc4ccccn34)cc2)C1 (stereo partly drawn) gave a remaining binding of 88% (cell-free assay, competition with immobilised ligand; 0.1 µM).
CC1CCCN1c1nccc(-c2cnn3ncccc23)n1 (stereo not drawn) has a remaining binding of 100% (binding; 1 µM).
